# An excerpt weighted towards active compounds, which were near 2.5% of everything screened.
# SENP1 inh: SENP1 (human) catalytic domain inhibition | Q9P0U3 | recombinant SENP1 catalytic domain, CyPet-SUMO1-YPet FRET cleavage | inhibition, % at 10 µM | 360,000 tested, 0.21% active;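 active = inhibition at least 30% at 10 µM, raw YFP signal under a set limit, fluorescence ratio 0.5 to 1.5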;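 note: 0% = enzyme with DMSO and 100% = no enzyme wells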
#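 Material – human SENP1 catalytic domain · Input – SENP1 enzyme, 20 pM final · Compound dosing – single concentration of 10 µM compound, 0.5% DMSO final · Timing – enzyme reaction for 50 min at room temperature, dark · Measured by – FRET fluorescence in CFP and YFP emission channels · Control set – no-enzyme wells low, DMSO-plus-enzyme wells high control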
# GRK2 aptamer HTS: inhibitors of human GRK2 displacing RNA aptamer. P25098. inhibition of aptamer binding, % at 10 µM. bead flow cytometry, FAM-aptamer displacement from GRK2. 330,000 tested, 0.59% active;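 active = inhibition of aptamer binding above 40%, roughly 3 SD of noise, on plates passing a quality check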;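 note: median bead fluorescence of bound FAM aptamer so fluorescent compounds give negative values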
# Target sequence (P25098 whole entry, looked up): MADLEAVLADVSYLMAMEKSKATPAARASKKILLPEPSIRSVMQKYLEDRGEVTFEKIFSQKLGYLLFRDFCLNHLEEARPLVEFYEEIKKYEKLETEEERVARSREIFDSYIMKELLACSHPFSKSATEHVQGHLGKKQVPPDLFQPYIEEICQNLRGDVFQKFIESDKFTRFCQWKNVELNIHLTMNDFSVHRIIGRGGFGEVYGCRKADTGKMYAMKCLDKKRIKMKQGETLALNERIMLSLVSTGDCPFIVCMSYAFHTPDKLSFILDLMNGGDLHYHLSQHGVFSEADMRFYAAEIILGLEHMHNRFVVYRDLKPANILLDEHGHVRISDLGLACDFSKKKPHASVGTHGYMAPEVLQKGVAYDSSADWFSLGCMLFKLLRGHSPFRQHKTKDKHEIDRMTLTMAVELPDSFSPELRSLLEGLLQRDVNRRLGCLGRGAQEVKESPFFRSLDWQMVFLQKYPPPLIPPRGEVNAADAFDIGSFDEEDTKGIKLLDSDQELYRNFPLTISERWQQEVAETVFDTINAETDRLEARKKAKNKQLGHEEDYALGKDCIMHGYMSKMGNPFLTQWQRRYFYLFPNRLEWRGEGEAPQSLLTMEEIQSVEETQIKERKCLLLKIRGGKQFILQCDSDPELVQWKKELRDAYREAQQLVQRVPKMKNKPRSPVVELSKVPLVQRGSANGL
# B2AR ag: activates human beta-2 adrenergic receptor causing internalization. AID 504454. P07550. response, % (no concentration beside the values). Am2.2-beta2AR cells, FAP receptor internalization, flow cytometry. 340,000 tested, 0.43% active;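 active = response above a set limit, near 3 SD of response in nonfluorescent compounds, cut at about 42% in these data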
# NadD block: NadD (S. aureus) enzyme inhibition. purified NadD enzyme, colorimetric absorbance read-out. 360,000 tested, 0.78% active. inhibition, % at 20 µM; in the data active = inhibition above about 26%
# ABHD5-PLIN5 inh: blocks binding of human ABHD5 to perilipin-5; Q00G26+Q8WTS1; Split G. princeps luciferase complementation, luminescence, 4 h; inhibition, % at 4 µM; 360,000 tested, 0.78% active;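 active = inhibition above the mean inhibition across every tested compound plus 3 SD, cut at about 22% in these data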;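 note: 0% = DMSO only wells and the 100% control is not disclosed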
# NadD conf: confirmation of Staphylococcus aureus NadD inhibitors; AID 624309; shares compounds with NadD block; inhibition, % at 20 µM; 2,000 tested, 13% active; purified S. aureus NadD, colorimetric enzyme assay; in the data active = inhibition mostly above about 42%, no sharp cut-off; inactive = mostly below about 42%
# * marks the source's active call; other numbers are inactive results; / = no result shown.
SMILES,SENP1 inh,GRK2 aptamer HTS,B2AR ag,NadD block,ABHD5-PLIN5 inh,NadD conf
CCOC(=O)c1sc(NC(=O)c2cc3n(n2)C(C(F)(F)F)CC(c2cccs2)N3)c(C(=O)OCC)c1C (stereo not drawn),-16,0,9,30*,-8,3
CC(NC(=O)CSC(=S)N1CCCC1)c1ccc(S(N)(=O)=O)cc1 (stereo not drawn),3,0,-3,1,-5,/
Cc1ccccc1NC(=S)NC(=O)c1cc(-c2ccccc2)nc2ccccc12,0,0,3,38*,-6,28
CC(C)CCN(CCC(C)C)C(CO)(CO)CO,1,3,4,2,9,/
CCN1CCN(Cc2ccc(NC(=O)c3ccc(C)c(NC(=O)c4nccn4C)c3)cc2C(F)(F)F)CC1,1,0,9,-5,4,/
CC(C)Cn1c(-c2csc3ccccc23)n[nH]c1=S,-1,3,6,34*,-7,9
CCCC(NC(=O)CCc1c(C)c2cc3c(-c4ccccc4)coc3cc2oc1=O)C(=O)O (stereo not drawn),-3,0,4,4,-3,/
CS(=O)(=O)c1ccc(C(=O)Nc2nc(-c3ccco3)c(-c3ccco3)s2)cc1,8,/,7,29*,22*,7
Cc1ccc2nc3c(cc(C(=O)NCc4ccccc4)c(=N)n3CCCn3ccnc3)c(=O)n2c1,-36,/,17,4,0,/
CCNC(=O)c1c(NC(=O)c2cc(-c3cc(C)cc(C)c3O)n[nH]2)sc2c1CCCC2,-9,/,11,28,-4,/
O=C(CCc1nc2ccccc2c(=O)[nH]1)NCC(=O)Nc1ccc(F)c(F)c1,-23,0,8,0,1,/
NS(=O)(=O)c1ccc(NC(=O)CSc2ccccc2)cc1,0,0,0,-7,2,/
CCOC(=O)C1=C(CSc2nc(-c3ccccc3)ccc2C#N)OC(N)=C(C#N)C1c1ccccc1 (stereo not drawn),-16,0,-22,37*,-9,43
COCCNc1nc(-c2cc(C)n(CCc3ccc(OC)cc3)c2C)cs1,-4,0,0,36*,-8,21
O=C(c1ccc(S(=O)(=O)N2CCCC2)cc1)N(c1ccc(F)cc1)C1C=CS(=O)(=O)C1 (stereo not drawn),3,4,2,-4,2,/
Cc1ccc(C(=O)NCCc2nnc3ccc(SCC(=O)Nc4ccccc4F)nn23)cc1,1,0,-12,1,2,/
Cc1cc(/C=N/NC(=O)c2cc3ccccc3o2)c(C)n1C,-11,2,6,35*,3,19
COc1cc(CNCCO)cc(Cl)c1OCc1ccc(Cl)cc1Cl,2,0,20,-11,18,/
Nn1c(SCC(=O)N2CCOCC2)nnc1-c1cccnc1,1,2,6,4,-1,/
Cc1cc(O)c(C(=O)/C=C/c2ccccc2O)c(=O)o1,-23,2,14,0,10,/
COc1ccc(NC(=O)CCNC(=O)C2CCN(S(=O)(=O)c3ccccc3)CC2)cc1OC,-1,/,/,-9,2,/
CCC1CCCCN1c1ccc([N+](=O)[O-])cc1/C=N/NC(=O)Cn1c2ccccc2c(=O)c2ccccc21 (stereo not drawn),-65,0,1,51*,2,3
CCc1ccc(NC(=O)C(C)OC(=O)c2ccc(NS(=O)(=O)c3ccc(C)c([N+](=O)[O-])c3)cc2)cc1 (stereo not drawn),3,0,10,45*,-13,46*
S=c1[nH]nc(-c2cc(-c3ccccc3)n[nH]2)n1/N=C/c1ccc(Cl)c(Cl)c1,4,0,0,30*,-2,9
CCc1nnc(NS(=O)(=O)c2ccc(NC(=S)NC(=O)/C=C/c3ccc(F)cc3)cc2)s1,2,0,7,31*,-2,51*
SMILES,SENP1 inh,GRK2 aptamer HTS,B2AR ag,NadD block,ABHD5-PLIN5 inh,NadD conf
Cc1cc(=O)n2c(nc3ccccc32)[nH]1,1,2,1,-12,-1,/
Cc1nc(NC(=O)c2ccco2)sc1-c1csc(Nc2ccc(Cl)cc2)n1,-26,1,14,36*,-9,36
Cc1[nH]c2ccccc2c1C(=O)COC(=O)Cn1c(C(F)(F)F)nc2ccccc21,1,0,-4,-8,3,/
CCNC(=O)N1CCCC(C(=O)c2ccc(C(F)(F)F)cc2)C1 (stereo not drawn),1,0,-3,-1,-9,/
CN(c1ccccc1)S(=O)(=O)c1cc(C(=O)Nc2ccccc2N2CCOCC2)ccc1Cl,1,/,6,5,-7,/
O=S(=O)(NC1CC1)c1ccc(Br)cc1N1CCC[C@H]1CO,1,/,-3,1,-1,/
CC(C)C[C@@H](CN1CCC[C@@H]1CN1C(=S)NC[C@@H]1Cc1ccc(O)cc1)N1C[C@H](Cc2ccc(O)cc2)N(CCc2ccccc2)C1=S,-2,/,/,40*,9,28
COc1ccccc1CNc1nc(Nc2cccc(-c3cnco3)c2)c2sccc2n1,0,/,/,40*,8,15
Cc1cc[n+]2cc(-c3cccc([N+](=O)[O-])c3)c(-c3cccc([N+](=O)[O-])c3)cc2c1,2,0,-15,32*,0,6
CSc1ncccc1C(=O)Nc1cccc(S(=O)(=O)N2CCCCCC2)c1,-1,3,9,-6,-5,/
Cc1nn(-c2ccccc2)c(C)c1NC(=O)COC(=O)CC(C)c1ccccc1 (stereo not drawn),3,0,3,-5,-1,/
CCC1CCCCN1S(=O)(=O)c1ccc(C(=O)N(CCCN(C)C)c2nc3cc4c(cc3s2)OCO4)cc1 (stereo not drawn),0,0,18,-2,16,/
CCOc1cc(/C=N/NC(=O)CNc2ccc(C)cc2)ccc1OC(=O)c1ccccc1,-1,0,-3,33*,1,12
O=C(/C(=N\O)n1cncn1)c1ccc(Cl)cc1Cl,2,0,0,1,-1,/
O=C(CSc1nc2nc3c(cc2c(=O)n1-c1ccccc1)CCCC3)Nc1cccc2ccccc12,-25,2,-12,41*,2,19
Cc1ccc(C(=O)NCCc2nnc3ccc(N4CCCC4)nn23)cc1,1,0,-8,2,-3,/
O=[N+]([O-])c1ccc(O)c(-c2nc(-c3ccccc3)c(-c3cccs3)[nH]2)c1,3,0,13,34*,-5,10
CN(C)c1ccc(-c2cccc(C3CC=CC4C3C(=O)N(Cc3ccccc3)C4c3ccc4ccccc4c3)c2)cc1 (stereo not drawn),2,1,7,32*,-2,13
